In brackets after ≈: the same amount, converted by molar mass.

Format in all cases: functional
Assay [1] has as its system A549. The assay is described as follows: Cytotoxicity against human A549 cells after 6 days by MTT assay. To be noted: A549, 144 h, read-out: ED50 (the source's name). The method in brief:
(§1)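 Human cell lines: A549 (lung adenocarcinoma) and HT-29 (colon adenocarcinoma), obtained from a culture collection. The assay follows a previously published procedure.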

The test system of assay [2] is HT-29. The assay can be described thus: Cytotoxicity against human HT-29 cells after 6 days by MTT assay. To be noted: HT-29, 144 h, read-out: ED50 (the source's name). The method in brief: as §1
A general note: Tetrazolium dyes change colour on reduction, which living cells bring about.

The test system of assay [3] is P388. The assay is described as follows: Cytotoxicity against mouse P388 cells after 3 days by MTT assay. Particulars: P388, 72 h, read-out: ED50 (the source's name). In short, it runs like this:
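Mouse P-388 lymphocytic leukemia cells, obtained from an academic laboratory. The assay follows a previously published procedure.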

As for `C=C1CC[C@@H]2CCc3coc(c3C2(C)C)C/C(C)=C/C(O)C1` (some centres undefined) [CESPITULARIN A], the results for the EC50 in assay [1], in assay [2] and in assay [3] were 8.42 µg/mL (≈ 28 µM), 9.76 µg/mL (≈ 32.5 µM) and 3.66 µg/mL (≈ 12.2 µM), respectively.

Turning to `C=C1CC/C=C(\C)Cc2occ3c2C(C)(C)[C@H](CC1)CC3` [CESPITULARIN B], the EC50 turned out to be 7.96 µg/mL (≈ 28 µM) in assay [1], 9.25 µg/mL (≈ 32.5 µM) in assay [2] and 3.23 µg/mL (≈ 11.4 µM) in assay [3].

As to `C=C1CC/C=C(\C)C[C@@H](O)C2=C(C)CC[C@@H](CC1)C2(C)C` [CESPITULARIN C], the EC50 is 0.12 µg/mL (≈ 0.416 µM) in assay [1], 8.86 µg/mL (≈ 30.7 µM) in assay [2] and 0.01 µg/mL (≈ 0.0347 µM) in assay [3].

Turning to `C=C1CC[C@@H]2CCC3=C(C2(C)C)[C@@](O)(C/C(C)=C/[C@@H](O)C1)OC3=O` [CESPITULARIN D], the EC50 in assay [1] was > 50 µg/mL; in assay [2], > 50 µg/mL; in assay [3], 3.86 µg/mL (≈ 11.6 µM).

For the compound `C=C1CC[C@@H]2CCC3=C(C(=O)[C@@H](/C(C)=C/C(O)C1)[C@H]3O)C2(C)C` (some centres undefined) [CESPITULARIN F], the EC50 in assay [1] was 16.1 µg/mL (≈ 50.9 µM); in assay [2] it was > 50 µg/mL; in assay [3] it was > 50 µg/mL.

As to `C=C1CC/C=C(\C)[C@@H]2C(=O)C3=C(CC[C@@H](CC1)C3(C)C)[C@@H]2O` [CESPITULARIN G], the EC50 in assay [1], in assay [2] and in assay [3] was > 50 µg/mL throughout.

As for `C/C1=C\C[C@@H]2CCC3=C(C(=O)[C@@H]([C@@H](C)CC(=O)C1)[C@H]3O)C2(C)C` [CESPITULARIN H], the EC50 in assay [1] was 9.32 µg/mL (≈ 29.5 µM); in assay [2], 23.7 µg/mL (≈ 74.9 µM); in assay [3], > 50 µg/mL.

Regarding `C=C1CC[C@@H]2CCC=C(C(=O)C/C(C)=C/C(O)C1)C2(C)C` (some centres undefined) [CESPUTULARIN E], the EC50 in assay [1] was found to be 0.034 µg/mL (≈ 0.118 µM); in assay [2] it was 17.1 µg/mL (≈ 59.3 µM); in assay [3] it was 4.66 µg/mL (≈ 16.2 µM).

The values above are taken from ChEMBL document CHEMBL1150653, “Novel terpenoids from the formosan soft coral Cespitularia hypotentaculata” (2002).
